PKA-R1A activ: activators of PKA-R1A complex; activation, % at 11.4 µM; PKA-R1A dissociation, Cy5-IP20 fluorescence polarization; scaled: DMSO 0%, 113 µM cGMP 100%; 340,000 compounds, 0.083% hits; P00514+P68181;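 active means percent activation above the mean of all tested compounds plus 3 SD, cut at about 19% in these data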;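 further: higher means more PKAc released from R1A so a rise in polarization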
SR-BI DiI-HDL act: activators of SR-BI mediated HDL lipid uptake; CHO ldlA[mSR-BI] cells, DiI-HDL uptake fluorescence, 3 h; 100 = double the neutral-control signal; activation, % at 12.5 µM; 320,000 compounds, 0.096% hits; AID 504775;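 active means mean replicate activation of at least 60% and every replicate at or above 60%; inconclusive means mean or all-replicate condition met, but not both; inactive means mean below 60% and not all replicates reaching 60%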
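Material – SR-BI-overexpressing, LDLR-lacking CHO cells · Medium – BSA-supplemented, HEPES-buffered Ham's F12, pH 7.4 · Doses – single concentration · Times – compound with DiI-HDL co-incubation, 3 h at 37 °C · Measured by – bottom-read fluorescence, 550/595 nm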
Vif imaging: blocks HIV Vif function; HEK293T cells, Vif self-association by quenched fluorescence, imaging, 24 h; inhibition, % at 7.49 µM; 340,000 compounds, 0.35% hits; AID 602346; in the data active means inhibition above about 50%, passing the limit was not always enough; inconclusive means no clear call, values can overlap the other calls; inactive means below about 31%
PKA-R2B activ: activators of human PKA-R2B complex. PKA-R2B holoenzyme dissociation, Cy5-IP20 fluorescence polarization; R2B truncated from residue 108, S112A mutant; 0% DMSO only, 100% 113 µM cGMP. 340,000 compounds, 0.079% hits. AID 504700. P22694+P31323. activation, % at 11.4 µM;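 active means activation above a cutoff set at the mean over all compounds plus 3 SD, cut at about 18% in these data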;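 further: higher means more holoenzyme dissociation and a rise in polarization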
Target sequence (P31323 whole entry, looked up, other chains not shown, the tested form may be a part): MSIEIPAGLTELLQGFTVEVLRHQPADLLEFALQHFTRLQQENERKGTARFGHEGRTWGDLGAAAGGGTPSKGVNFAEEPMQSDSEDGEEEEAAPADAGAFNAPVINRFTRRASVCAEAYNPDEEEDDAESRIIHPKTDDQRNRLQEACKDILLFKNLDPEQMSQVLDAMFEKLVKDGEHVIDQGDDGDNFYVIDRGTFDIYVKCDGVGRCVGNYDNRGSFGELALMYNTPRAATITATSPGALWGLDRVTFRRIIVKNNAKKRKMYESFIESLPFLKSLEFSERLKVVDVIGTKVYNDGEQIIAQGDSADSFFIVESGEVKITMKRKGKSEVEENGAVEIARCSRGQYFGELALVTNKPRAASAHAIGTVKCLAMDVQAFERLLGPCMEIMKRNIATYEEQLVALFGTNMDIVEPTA
SR-BI HDL uptake: blocks mouse SR-BI lipid uptake from DiI-HDL; ldlA[mSR-BI] CHO cells, DiI-HDL uptake fluorescence, 3 h; inhibition, % at 12.5 µM; 320,000 compounds, 0.96% hits;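 active means mean replicate inhibition of at least 70% and a set share of replicates each scoring 70 or more; inconclusive means meets just one of the two criteria; inactive means fails both criteria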
Large screens that a line does not name were inactive. Most compounds without a hit are left out; they make up all but 1.4% or so of the library.

Clc1ccc(/C=N/c2c(-c3ccc(Cl)cc3)nc3n2CCS3)cc1	SR-BI HDL uptake 89
O=C1C=C(O)CC(c2ccc(Cl)cc2)C1 (centres undefined)	none
COc1ccc(/C=N/NC(=O)c2ccc(CSc3nc(C)cc(C)n3)cc2)cc1O	none
COc1cccc(Nc2nc(-c3ccc4c(c3)OCCO4)cs2)c1	SR-BI HDL uptake 91
Cc1ccccc1NC(=S)N(Cc1cccs1)C1CCCC1	Vif imaging 51
CCOc1ccc(CCNS(=O)(=O)c2c(C)nc3sccn3c2=O)cc1OCC	none (no result: PKA-R1A activ, SR-BI DiI-HDL act, PKA-R2B activ, SR-BI HDL uptake)
CCOC(=O)c1sc(NN=C(C(=O)OC)C(=O)OC)c(C(=O)OCC)c1C	SR-BI HDL uptake 74
COc1ccc([C@H]2CC(=O)C=C(c3ccc(OC)cc3OC)C2)cc1	Vif imaging 55
CCOC(=O)c1c(NC(=O)c2ccn(CC)n2)sc2c1CCCC2	SR-BI HDL uptake 72
O=C(Nc1ccc(N2CCOCC2)cc1)c1cc2c(s1)CCCCC2	SR-BI HDL uptake 88
COc1ccc(Br)cc1C(=O)Nc1cccc(C)c1	SR-BI HDL uptake 75
O=[N+]([O-])c1ccccc1Nc1c2ccccc2nc2ccccc12	SR-BI HDL uptake 77
COc1cc(N2CCCC2)c(OC)cc1/C=C(/C#N)c1ccc(F)cc1	Vif imaging 63
CC(=O)c1ccc(NC(=O)c2ccc(C)c(S(=O)(=O)N3CCOCC3)c2)cc1	SR-BI HDL uptake 85
CCOC(=O)c1cccc2c(=O)c(C(=O)c3ccc(Cl)cc3)c(C(=O)OC)[nH]c12	none
COc1ccc(/C=C/C2=CC(C)(C)NC(=S)N2)cc1OC	SR-BI HDL uptake 83
CCOC(=O)C1CCN(C(=O)/C=C/c2ccc(S(=O)(=O)N3CCOCC3)cc2)CC1	SR-BI DiI-HDL act 63, Vif imaging inconclusive
Cc1cc(Cl)ccc1OCC(=O)NCC(=O)N/N=C/c1ccco1	none
CC/C(=N\Nc1ccc([N+](=O)[O-])cc1[N+](=O)[O-])c1ccc(O)cc1	SR-BI HDL uptake 76
CCCOC(=O)c1c(-c2ccc(OC)cc2)oc2ccc(-c3ccc(OC)nc3)cc12	SR-BI HDL uptake 73
CN(c1ccccc1)S(=O)(=O)c1cccc(C(=O)Nc2ccc(N3CCOCC3)cc2)c1	SR-BI HDL uptake 86
Cc1ccc(S(=O)(=O)N(C)C[C@@H]2OCc3cn(nn3)CCCC(=O)N([C@@H](C)CO)C[C@H]2C)cc1	none (no result: SR-BI DiI-HDL act, SR-BI HDL uptake)
Cc1cc(NC(=O)c2ccc3sc([C@@H]4O[C@H](CO)[C@H](O)[C@H](O)[C@H]4O)nc3c2)no1	none (no result: PKA-R1A activ, SR-BI DiI-HDL act, PKA-R2B activ, SR-BI HDL uptake)
O=C(COC(=O)c1cc2ccccc2oc1=O)Nc1ccc(F)cc1F	none
O=C(O)C1Sc2[nH]c(=O)sc2C2c3ccc(O)cc3OC(=O)C12 (centres undefined)	none
N#Cc1ccc(Cn2c(-c3ccc(F)cc3)noc2=O)cc1	none
CNC(=O)c1c(NC(=O)C2=COCCO2)sc2c1CCCC2	none
Cc1cc(C)n(-c2ccc(C(=O)Nc3ccc(C)c(S(=O)(=O)N4CCOCC4)c3)cc2)n1	none (no result: SR-BI DiI-HDL act, Vif imaging, SR-BI HDL uptake)
COc1ccc(Br)cc1C(=O)Nc1ccc(N2CCN(S(C)(=O)=O)CC2)cc1	none (no result: SR-BI DiI-HDL act, SR-BI HDL uptake)
O=C(Nc1ccc(Cl)cc1)C1Cc2c(-c3ccccc3Oc3ccccc3)ccnc2O1 (centres undefined)	none (no result: PKA-R1A activ, SR-BI DiI-HDL act, PKA-R2B activ, SR-BI HDL uptake)
COCC(C)NC(=O)c1cc(OC)cc(OC)c1 (centres undefined)	none
O=[N+]([O-])c1ccc(-c2nc(Nc3ccc(O)cc3)c3ccccc3n2)cc1	SR-BI HDL uptake 91
C[C@@H]1CN([C@H](C)CO)C(=O)CCCn2cc(nn2)CO[C@H]1CN(C)C(=O)Nc1ccc(-c2cccs2)cc1	none (no result: SR-BI DiI-HDL act, Vif imaging, SR-BI HDL uptake)
O=S(=O)(NCc1ccccc1)[C@@H]1CC2C=CC1C2 (some centres undefined)	none
COc1ccc(C)cc1NC(=O)C1CCN(C(=O)C2CC(=O)N(c3ccc(C)cc3)C2)CC1 (centres undefined)	SR-BI HDL uptake 89
Cc1ncc(C(=O)O)c(C(=O)O)c1N	Vif imaging 62
CN(Cc1ccco1)C(=O)CC[C@H]1O[C@@H](n2ccc(=O)[nH]c2=O)[C@H](O)[C@@H]1O	none (no result: PKA-R1A activ, SR-BI DiI-HDL act, PKA-R2B activ, SR-BI HDL uptake)
COc1ccccc1/C=C/C(=O)NCC(=O)N/N=C/c1cc(Br)ccc1OC	SR-BI HDL uptake 98
Cc1ccc(-c2nn3c(C)nnc3s2)cc1NC(=O)c1ccc(-c2cccc(Cl)c2)o1	SR-BI HDL uptake 73
COc1cccc(/C=C/C2=CC(C)(C)NC(=S)N2)c1	SR-BI HDL uptake 78
CCN(c1ccc(C)cc1C)S(=O)(=O)c1nnc(NC(=O)C(C)(C)C)s1	none
COc1ccc(NC(=O)c2ccc(CN3CCN(c4ccccc4)CC3)cc2)cc1OC	SR-BI HDL uptake 76
COCCNc1nc(-c2ccccc2)nc2ccccc12	none
CN(C)c1cccc(NC(=O)C2Cc3c(-c4cccnc4)ccnc3O2)c1 (centres undefined)	none (no result: PKA-R1A activ, SR-BI DiI-HDL act, PKA-R2B activ, SR-BI HDL uptake)
CCOc1ccc(C(C)=O)cc1CN1C(=O)NC2(CCCCCCC2)C1=O	none
Cc1cc(C)cc(OCc2nnc(SCC(=O)N3CCN(c4ccccc4)CC3)o2)c1	SR-BI HDL uptake 79
COc1ccc(N(C)S(=O)(=O)c2ccc(Cl)c(C(=O)NNC(=O)c3ccccc3O)c2)cc1	SR-BI HDL uptake 79
Cc1ccsc1C(=O)N1CCC1(C)C(=O)NCc1cccnc1 (centres undefined)	none (no result: PKA-R1A activ, SR-BI DiI-HDL act, PKA-R2B activ, SR-BI HDL uptake)
COc1cccc(Nc2nc(N)nc(CCl)n2)c1	none
CCn1cc(CN2CCC(n3nccc3NC(=O)c3cccc(F)c3)CC2)cn1	none
CCCC(=O)N1CCCC(c2cc(C(=O)NCc3cccnc3)no2)C1 (centres undefined)	none (no result: PKA-R1A activ, SR-BI DiI-HDL act, PKA-R2B activ, SR-BI HDL uptake)
CCCCc1ccc(NC(=S)Nc2ccc(Nc3ccc(OC)cc3)cc2)cc1	SR-BI HDL uptake 81
COc1ccc(C(=O)NCC(=O)N/N=C/C=C/c2ccccc2)cc1OC	SR-BI HDL uptake 83
CCN1/C(=C\c2ccc3cc(C)ccc3[n+]2CC)Sc2cc(C)c(C)cc21	SR-BI HDL uptake 85
Cc1cccc(/C=N/NC(=O)c2ccc(NC(=O)c3ccc(Cl)cc3)cc2)n1	SR-BI HDL uptake 77
CCOc1ccccc1C(=O)Nc1cc(Cl)ccc1O	SR-BI HDL uptake 86
COc1ccc(N2CCN(c3oc(COc4ccc(Cl)cc4Cl)nc3C#N)CC2)cc1	none
O=C(c1ccco1)N1CCN(c2ncnc3c2nnn3Cc2ccccc2Cl)CC1	Vif imaging 60

Screening data as filed in PubChem.
